Experiment [1] addresses T1, Chromosome-associated kinesin KIF4A (Homo sapiens) (UniProt O95239).
T1 sequence (whole entry): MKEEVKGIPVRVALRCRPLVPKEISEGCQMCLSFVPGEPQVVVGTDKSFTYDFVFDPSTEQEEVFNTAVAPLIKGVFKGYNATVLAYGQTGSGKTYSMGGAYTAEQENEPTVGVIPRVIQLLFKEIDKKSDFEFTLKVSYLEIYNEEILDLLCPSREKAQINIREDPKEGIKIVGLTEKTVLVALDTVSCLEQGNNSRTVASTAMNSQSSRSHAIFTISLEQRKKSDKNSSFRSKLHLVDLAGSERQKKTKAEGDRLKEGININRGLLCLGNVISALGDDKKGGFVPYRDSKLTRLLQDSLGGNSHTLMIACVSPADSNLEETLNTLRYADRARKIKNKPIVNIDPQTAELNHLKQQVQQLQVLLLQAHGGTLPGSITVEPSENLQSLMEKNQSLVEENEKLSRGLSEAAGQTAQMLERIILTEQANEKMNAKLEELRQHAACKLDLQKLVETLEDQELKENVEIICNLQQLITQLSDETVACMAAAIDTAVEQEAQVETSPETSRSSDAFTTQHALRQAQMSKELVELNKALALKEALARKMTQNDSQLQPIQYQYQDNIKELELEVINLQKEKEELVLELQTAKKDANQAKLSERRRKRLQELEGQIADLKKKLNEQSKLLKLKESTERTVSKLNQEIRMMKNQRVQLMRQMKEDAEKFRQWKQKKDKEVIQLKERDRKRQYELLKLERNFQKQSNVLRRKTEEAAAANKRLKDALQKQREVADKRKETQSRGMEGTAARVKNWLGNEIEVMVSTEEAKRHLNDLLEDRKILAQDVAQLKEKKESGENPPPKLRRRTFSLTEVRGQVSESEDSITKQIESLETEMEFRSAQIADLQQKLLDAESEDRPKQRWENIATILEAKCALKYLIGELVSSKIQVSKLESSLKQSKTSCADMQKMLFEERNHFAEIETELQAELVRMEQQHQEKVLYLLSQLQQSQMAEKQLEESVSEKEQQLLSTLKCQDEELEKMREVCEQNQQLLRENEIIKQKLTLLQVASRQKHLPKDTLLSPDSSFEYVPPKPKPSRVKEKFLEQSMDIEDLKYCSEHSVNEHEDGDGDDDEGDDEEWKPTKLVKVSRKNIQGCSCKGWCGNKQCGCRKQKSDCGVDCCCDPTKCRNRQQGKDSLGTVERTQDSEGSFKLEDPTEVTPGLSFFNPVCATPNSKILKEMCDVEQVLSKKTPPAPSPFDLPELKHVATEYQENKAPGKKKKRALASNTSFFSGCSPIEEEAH
The experiment can be described thus: Inhibition of porcine brain microtubule-stimulated human recombinant GST-tagged Kif4A ATPase activity at 1 mM by microplate reader in presence of Mg2+ ATP relative to control. The gist of the method:
(§1)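 Motor domain at 15 µM final, in 7.5 mM PIPES-NaOH pH 7.0 with […], 10 µM Taxol, ELIPA 1 and 2 reagents and 1.25 mg/mL microtubules. AMP-PNP, a slowly hydrolysable ATP analog and general ATPase inhibitor, tested at 1 mM. Reaction started with 1 mM Mg2+ATP at 22 °C and read kinetically at 360 nm. Run in triplicate.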

Experiment [2] deals with T2, Kinesin-like protein KIF23 (Homo sapiens) (UniProt Q02241).
T2 sequence (whole entry): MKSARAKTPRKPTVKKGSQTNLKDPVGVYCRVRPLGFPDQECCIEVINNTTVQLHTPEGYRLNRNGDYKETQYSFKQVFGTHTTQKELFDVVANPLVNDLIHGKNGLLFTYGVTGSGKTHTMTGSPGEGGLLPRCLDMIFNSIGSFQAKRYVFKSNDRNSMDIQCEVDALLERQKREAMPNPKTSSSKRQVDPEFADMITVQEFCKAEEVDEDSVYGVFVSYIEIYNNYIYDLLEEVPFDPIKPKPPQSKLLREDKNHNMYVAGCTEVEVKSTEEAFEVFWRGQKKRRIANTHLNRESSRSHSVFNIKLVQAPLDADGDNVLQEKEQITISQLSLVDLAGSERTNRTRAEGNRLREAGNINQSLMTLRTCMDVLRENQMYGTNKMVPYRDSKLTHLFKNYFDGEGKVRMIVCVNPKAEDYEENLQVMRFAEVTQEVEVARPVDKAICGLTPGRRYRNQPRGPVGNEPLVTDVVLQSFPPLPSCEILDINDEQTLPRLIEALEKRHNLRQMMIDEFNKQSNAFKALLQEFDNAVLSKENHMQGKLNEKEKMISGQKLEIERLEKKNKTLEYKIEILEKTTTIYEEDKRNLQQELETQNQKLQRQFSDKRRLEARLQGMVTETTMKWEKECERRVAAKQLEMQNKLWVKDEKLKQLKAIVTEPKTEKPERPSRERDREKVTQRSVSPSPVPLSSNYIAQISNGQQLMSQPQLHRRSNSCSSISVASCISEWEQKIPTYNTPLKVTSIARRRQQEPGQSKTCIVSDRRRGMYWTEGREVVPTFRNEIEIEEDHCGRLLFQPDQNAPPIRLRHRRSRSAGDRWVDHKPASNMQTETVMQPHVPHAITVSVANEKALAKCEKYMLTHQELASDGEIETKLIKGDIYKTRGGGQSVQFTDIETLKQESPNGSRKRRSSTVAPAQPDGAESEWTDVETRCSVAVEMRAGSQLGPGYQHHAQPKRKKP
The experiment can be described thus: Inhibition of porcine brain microtubule-stimulated human recombinant GST-tagged MKLP1 ATPase activity at 1 mM by microplate reader in presence of Mg2+ ATP relative to control. Summed up:
as §1

Another experiment has as its system A549. The experiment can be described thus: Growth inhibition of human A549 cells incubated for 4 days by WST-1 assay. To be noted: A549, 96 h. Type of experiment: functional. The gist of the method: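 Cells were kept at 37 °C under 5% CO2 and plated on day 0 at 500–5000 cells/well. On day 1 they received ten concentrations from 0.0025 to 50 µM (final), in triplicate. On day 4 WST-1 was added, followed by 30 min–4 h incubation and absorbance at 450 nm. GI50 is the concentration killing 50% of cells.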
On the technique in general: Tetrazolium dyes change colour on reduction, which living cells bring about.

SMILES strings stand for the structures.

As a reminder, the inhibition is how much of the control response was suppressed. Broadly, the GI50 is the concentration at which growth is held to half of that of the control.

Consider `Nc1ncnc2c1ncn2[C@@H]1O[C@H](COP(=O)(O)OP(=O)(O)NP(=O)(O)O)[C@@H](O)[C@H]1O`, for which the inhibition in experiment [1] and in experiment [2] was above 30% throughout.
In the case of `COc1ccc2[nH]cc(/C(C#N)=C/c3cccnc3)c2c1`, the GI50 in the experiment with A549 was determined as 9.4 µM.

The record behind these values is ChEMBL document CHEMBL3751740, “New MKLP-2 inhibitors in the paprotrain series: Design, synthesis and biological evaluations” (Bioorg Med Chem, 2016).
